From ChEMBL document CHEMBL1123788, “Synthesis and antitumor activity of tropolone derivatives. 5” (J Med Chem, 1987)
Values after ≈ are worked out from the molar mass of the structure shown. Active and inactive are the calls of the source. No cut-off for these calls is given here.

How the values were obtained:
[1] = system: P388; assay: In vivo antitumor activity against leukemia P388 in mice at 400 mg/kg dosage administered intraperitoneally once a day for 1 and 5 days; compound is inactive; type: functional, organism-based; set-up: dose 400 mg/kg; conditions: Mus musculus
Method in brief: (§1)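 Mice bearing P388 leukemia were given the compound intraperitoneally once daily for 1 and 5 days, at doses of 0.6 to 400 mg/kg; single-dose screens were run at 400 mg/kg. Antitumor activity is reported as T/C, %.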

[2] = In vitro inhibition of KB cell growth; type: functional, cell-based; conditions: Homo sapiens
[3] = system: P388; assay: In vivo antitumor activity against leukemia P388 in mice at 0.6 mg/kg dosage administered intraperitoneally once a day for 1 and 5 days; type: functional, Mus musculus; conditions: route intraperitoneal; method in brief: as §1
[4] = system: P388; assay: In vivo antitumor activity against leukemia P388 in mice at 2.5 mg/kg dosage administered intraperitoneally once a day for 1 and 5 days; type: functional, Mus musculus; conditions: route intraperitoneal; method in brief: as §1
[5] = system: P388; assay: In vivo antitumor activity against leukemia P388 in mice at 5 mg/kg dosage administered intraperitoneally once a day for 1 and 5 days; type: functional, Mus musculus; conditions: route intraperitoneal; method in brief: as §1
[6] = system: P388; assay: In vivo antitumor activity against leukemia P388 in mice at 100 mg/kg dosage administered intraperitoneally once a day for 1 and 5 days; type: functional, Mus musculus; conditions: route intraperitoneal; method in brief: as §1
[7] = system: P388; assay: In vivo antitumor activity against leukemia P388 in mice at 200 mg/kg dosage administered intraperitoneally once a day for 1 and 5 days; type: functional, Mus musculus; conditions: route intraperitoneal; method in brief: as §1
[8] = system: P388; assay: In vivo antitumor activity against leukemia P388 in mice at 400 mg/kg dosage administered intraperitoneally once a day for 1 and 5 days; type: functional, Mus musculus; conditions: route intraperitoneal; method in brief: as §1
[9] = system: P388; assay: In vivo antitumor activity against leukemia P388 in mice at 50 mg/kg dosage administered intraperitoneally once a day for 1 and 5 days; type: functional, Mus musculus; conditions: route intraperitoneal; method in brief: as §1

## COc1ccc(C(c2ccc(C(C)C)cc(S)c2=O)c2ccc(C(C)C)cc(S)c2=O)cc1
[1]
  T/C: inactive
[2]
  IC50: 5.3 µg/mL (≈ 11.1 µM)

## COc1ccc(C(c2ccc(C(C)C)cc(=O)c2OC)c2ccc(C(C)C)cc(=O)c2OC)cc1
[1]
  T/C: inactive

## C/N=c1\cc(C(C)C)ccc(C(c2ccc(OC)cc2)c2ccc(C(C)C)cc(NC)c2=O)c1O (centres undefined)
[1]
  T/C: inactive
[2]
  IC50: 100 µg/mL (≈ 212 µM)

## COc1ccc(C(c2ccc(C(C)C)cc(=O)c2OC)c2ccc(C(C)C)cc(OC)c2=O)cc1 (centres undefined)
[1]
  T/C: inactive
[2]
  IC50: 5.4 µg/mL (≈ 11.4 µM)

## COc1ccc(C(c2ccc(C(C)C)cc(OC)c2=O)c2ccc(C(C)C)cc(OC)c2=O)cc1
[1]
  T/C: inactive
[2]
  IC50: 23.5 µg/mL (≈ 49.5 µM)

## COc1ccc(C(c2ccc(C(C)C)cc(=O)c2O)c2ccc(C(C)C)cc(=O)c2O)cc1
[3]
  T/C: 127%
[2]
  IC50: 0.5 µg/mL (≈ 1.12 µM)
[4]
  T/C: 134%
[5]
  T/C: 173%

## COc1ccc(C(c2ccc(C(C)C)cc(=O)c2O)c2ccc(C(C)C)cc(OC)c2=O)cc1 (centres undefined)
[6]
  T/C: 133%
[7]
  T/C: 148%
[8]
  T/C: 60%
[2]
  IC50: 1.7 µg/mL (≈ 3.69 µM)

## CCOC(c1ccc(OC)cc1)c1ccc(C(C)C)cc(=O)c1O (centres undefined)
[6]
  T/C: 140%
[7]
  T/C: 128%
[8]
  T/C: 140%
[2]
  IC50: 0.5 µg/mL (≈ 1.52 µM)
[9]
  T/C: 119%

## CNc1cc(C(C)C)ccc(C(c2ccc(OC)cc2)c2ccc(C(C)C)cc(=O)c2O)c1=O (centres undefined)
[1]
  T/C: inactive
[2]
  IC50: 50 µg/mL (≈ 109 µM)
